Data on 42 compounds can be found in ChEMBL document CHEMBL3232972, “Synthesis and biological evaluation of some novel pyrido[1,2-a]pyrimidin-4-ones as antimalarial agents” (Eur J Med Chem, 2014).

One assay relates to Plasmodium falciparum. Briefly: Antimalarial activity against erythrocytic stages of chloroquine-sensitive Plasmodium falciparum 3D7 infected in human O-positive erythrocytes after 48 hrs by SYBR Green-I fluorescence-based method. To be noted: 3D7, 48 h. The class given is functional, organism-based.
Assay [1] in a line: Cytotoxicity against human HuH7 cells after 24 hrs by MTT assay. It is filed as cell-based. As to conditions: Huh-7, 24 h. The gist of the method:
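Huh-7 cells in DMEM with 10% FBS and gentamicin, seeded at 10⁴ cells per well and left overnight. Compounds added for 24 h at 37 °C, 5% CO2, with 10% DMSO as positive control. MTT added for a further 3 h. Formazan dissolved in DMSO after centrifugation, read at 570 nm. IC50 from dose-response curves.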
In general terms: Tetrazolium assays rely on reduction of a dye to a coloured formazan, in cell work by metabolically active cells.

Assay [2] is described as follows: Selectivity index, ratio for IC50 for human HuH7 cells to IC50 for erythrocytic stages of chloroquine-sensitive Plasmodium falciparum 3D7. The class given is functional, Huh-7.

Turning to `COc1ccc(-c2ccc3ncc(C(=O)NCc4ccc(C(F)(F)F)cc4)c(=O)n3c2)cc1`, in the assay on Plasmodium falciparum, the IC50 was above 100 µM. In the assay with Plasmodium falciparum, `O=C(NCc1ccccc1C(F)(F)F)Nc1cnc2ccccn2c1=O` showed an IC50 of 100 µM. The same measure, in the same setting: in the case of `O=C(NCc1ccc(C(F)(F)F)cc1)Nc1cnc2ccccn2c1=O` it was above 100 µM; in that of `O=C(NCCC(c1ccccc1)c1ccccc1)Nc1cnc2ccccn2c1=O`, above 100 µM; in that of `O=C(Nc1ncccc1OCc1ccccc1)Nc1cnc2ccccn2c1=O`, above 100 µM.

The compound `CC(C)N(Cc1ccccc1)C(=O)Nc1cnc2ccccn2c1=O` came in with an IC50 in the assay with Plasmodium falciparum of 70 µM. Regarding `Cc1ccn2c(=O)c(NC(=O)N(Cc3ccccc3)C(C)C)cnc2c1`, in the assay on Plasmodium falciparum, the IC50 was above 100 µM. In the assay with Plasmodium falciparum, `O=C(NCc1cccs1)Nc1cnc2ccc(Cl)cn2c1=O` had an IC50 above 100 µM. On to `COCCNC(=O)Nc1cnc2ccc(Cl)cn2c1=O`, for which the IC50 with Plasmodium falciparum was above 100 µM. `O=C(NCc1ccc(C(F)(F)F)cc1)Nc1cnc2ccc(Cl)cn2c1=O`: the IC50 in the assay with Plasmodium falciparum was above 100 µM. `O=C(NCc1cccc(C(F)(F)F)c1)Nc1cnc2ccc(Cl)cn2c1=O` had an IC50 in the assay on Plasmodium falciparum above 100 µM. `O=C(NCc1ccccc1C(F)(F)F)Nc1cnc2ccc(Cl)cn2c1=O` showed an IC50 with Plasmodium falciparum above 100 µM. In turn, `CC(C)N(Cc1ccccc1)C(=O)Nc1cnc2ccc(Cl)cn2c1=O` yielded an IC50 in the assay on Plasmodium falciparum above 100 µM. Still for that read-out and setting: under `O=C(NC1CC1)c1cccnc1N1CCN(C(=O)Nc2cnc3ccccn3c2=O)CC1` stands above 100 µM; under `CC(C)(C)OC(=O)N1CCN(C(=O)Nc2cnc3ccc(Cl)cn3c2=O)CC1`, above 100 µM. On to `O=C(Nc1cnc2ccc(Cl)cn2c1=O)N1CCN(C(=O)c2ccco2)CC1`, for which, in the assay with Plasmodium falciparum, the half-inhibitory concentration (IC50) was above 100 µM.

For `O=C(Nc1cnc2ccccn2c1=O)OCc1cccc(F)c1`, the IC50 in the assay on Plasmodium falciparum was 33 µM; in assay [1], above 100 µM. In addition, the “Ratio IC50” value in assay [2] is listed as above 3.

On to `O=C(Nc1cnc2ccccn2c1=O)OCc1ccc2c(c1)OCO2`, for which the IC50 in the assay on Plasmodium falciparum was above 100 µM. `O=C(Nc1cnc2ccc(Cl)cn2c1=O)OCc1ccccn1` came in with an IC50 in the assay with Plasmodium falciparum above 100 µM.

In the assay with Plasmodium falciparum, `O=C(Nc1cnc2ccc(Cl)cn2c1=O)OCc1cccnc1` registered a 50% inhibitory concentration (IC50) above 100 µM. Compound `O=C(Nc1cnc2ccc(Cl)cn2c1=O)OCc1cccc(F)c1` had an IC50 with Plasmodium falciparum above 100 µM. On the same count and under the same terms, in the case of `CCOC(=O)[C@H](Cc1ccccc1)NC(=O)Nc1cnc2ccccn2c1=O` it was above 100 µM; in that of `NC(=O)[C@H](Cc1ccccc1)NC(=O)Nc1cnc2ccccn2c1=O`, above 100 µM; in that of `CC(C)C[C@H](NC(=O)Nc1cnc2ccccn2c1=O)C(N)=O`, above 100 µM. In the assay with Plasmodium falciparum, `N#C[C@H](Cc1ccccc1)NC(=O)Nc1cnc2ccccn2c1=O` yielded an IC50 above 100 µM.

On to `CC(C)C[C@@H](C#N)NC(=O)Nc1cnc2ccccn2c1=O`, for which the IC50 with Plasmodium falciparum is above 100 µM. In the case of `COc1ccc(CNC(=O)c2cnc3ccccn3c2=O)cc1`, the IC50 with Plasmodium falciparum is above 100 µM. In turn, `O=C(NCc1cccc(F)c1)c1cnc2ccccn2c1=O` registered an IC50 with Plasmodium falciparum of 43 µM. As to `O=C(NCc1ccccc1C(F)(F)F)c1cnc2ccccn2c1=O`, the IC50 with Plasmodium falciparum was above 100 µM. On to `O=C(NCc1cccc(C(F)(F)F)c1)c1cnc2ccccn2c1=O`, for which the IC50 was 65 µM with Plasmodium falciparum and above 200 µM in assay [1]. Moreover, the “Ratio IC50” value in assay [2] is given as above 3. For `O=C(NCc1ccc(C(F)(F)F)cc1)c1cnc2ccccn2c1=O`, the IC50 is 37 µM in the assay on Plasmodium falciparum and above 200 µM in assay [1]. In addition, in assay [2], the “Ratio IC50” value is reported as above 5.4. `O=C(NCc1ccc(F)cc1F)c1cnc2ccccn2c1=O`: the IC50 with Plasmodium falciparum is 59 µM; in assay [1], above 200 µM. The “Ratio IC50” value in assay [2] was above 3.3. For the compound `O=C(NCCN1CCOCC1)c1cnc2ccccn2c1=O`, the IC50 in the assay on Plasmodium falciparum was above 100 µM.

Take `CCCCCOc1cccnc1NC(=O)c1cnc2ccccn2c1=O`: the IC50 with Plasmodium falciparum was above 100 µM. As for `O=C(Nc1ncccc1OCc1ccccc1)c1cnc2ccccn2c1=O`, half-maximal inhibition in the assay on Plasmodium falciparum (IC50) required 100 µM. In turn, `Cc1noc(C)c1NC(=O)c1cnc2ccccn2c1=O` had an IC50 in the assay with Plasmodium falciparum above 100 µM. In the assay with Plasmodium falciparum, `COc1ccc(C(C)NC(=O)c2cnc3ccccn3c2=O)cc1` (configuration not stated) had an IC50 above 100 µM. Still for that read-out and setting: in the case of `O=C(NC1CCN(Cc2ccccc2)CC1)c1cnc2ccccn2c1=O` it was above 100 µM; in that of `O=C(c1cnc2ccccn2c1=O)N(Cc1ccccc1F)C1CC1`, above 100 µM.

Consider `Cc1ccn2c(=O)c(C(=O)NCc3ccc(C(F)(F)F)cc3)cnc2c1`, for which the values for the IC50 (in the assay on Plasmodium falciparum; in assay [1]) were 70 µM and above 100 µM, respectively. Moreover, the “Ratio IC50” value in assay [2] is reported as above 1.4. The compound `COc1ccc(-c2ccc3ncc(C(=O)NCc4cccc(F)c4)c(=O)n3c2)cc1` returned an IC50 in the assay with Plasmodium falciparum above 100 µM. `COc1ccc(-c2ccc3ncc(C(=O)NCC4CCCO4)c(=O)n3c2)cc1` (configuration not stated): the IC50 in the assay with Plasmodium falciparum was found to be 100 µM.

A word on the IC50: it is the concentration needed to halve the response being measured.
